Tcruzi prolif = inhibitors of T. cruzi proliferation. inhibition, % at 8.34 µM. actives 5.9% (n = 77,000). T. cruzi beta-gal in NIH3T3, GalScreen luminescence, 90 h. AID 624255;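 active = mean inhibition above about 93%, with at least 55% of replicates each passing it, limit read from the data, passing the limit was not always enough; inconclusive = only one of those two conditions holds; inactive = neither condition holds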
Pf Dd2 growth = P. falciparum Dd2 growth inhibition | actives 2.3% (n = 94,000) | SYBR Green, 72 h; stronger effect = lower value | activity change, % at 10 µM; in the data active = activity change below about -80%; inconclusive = no clear call, values can overlap the other calls
GASC1 inh = KDM4C (human) demethylase inhibition | AID 720574 | GST-KDM4C 2-372, H3K9me3 peptide, LANCE TR-FRET | actives 0.15% (n = 96,000) | inhibition, % at 12.5 µM;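 active = mean replicate inhibition above about 25%, with at least 55% of replicates also reaching it, limit read from the data, passing the limit was not always enough; inconclusive = only one of those two conditions met; inactive = neither condition met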
Target sequence (Q9H3R0 2-372 limits assumed): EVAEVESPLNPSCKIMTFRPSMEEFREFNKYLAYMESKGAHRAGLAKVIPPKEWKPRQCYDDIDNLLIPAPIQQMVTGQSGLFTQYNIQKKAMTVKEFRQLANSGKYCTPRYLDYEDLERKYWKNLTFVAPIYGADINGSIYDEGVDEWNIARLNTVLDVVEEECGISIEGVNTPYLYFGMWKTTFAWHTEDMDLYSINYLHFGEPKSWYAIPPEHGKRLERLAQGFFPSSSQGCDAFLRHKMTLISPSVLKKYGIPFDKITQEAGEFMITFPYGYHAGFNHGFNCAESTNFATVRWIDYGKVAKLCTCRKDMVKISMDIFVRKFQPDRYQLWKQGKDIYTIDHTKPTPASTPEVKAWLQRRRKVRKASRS
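reagent = H3K9me3 peptide substrate, Fe(II), 2-oxoglutarate | system = GST-tagged GASC-1 (JMJD2C) catalytic fragment, aa 2-372 | amount = enzyme final amount 10 nM | read-out = Fall in 671/618 emission ratio as inhibition | medium = HEPES buffer, pH 7.5, plus ascorbate | schedule = 30 min reaction, 60 min detection, RT | measured by = LANCE TR-FRET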
IDH1 R132H inh = IDH1 R132H (human) inhibition; O75874; IDH1 R132H reductase, diaphorase/resazurin fluorescence, 60 min; inhibition, % at 10 µM; actives 0.18% (n = 70,000); in the data active = inhibition above about 34%; inconclusive = no clear call, values can overlap the other calls; inactive = below about 11%
A number is an active result; . = inactive; ? = inconclusive; / = no result given. Rows were chosen to be rich in hits. Some 5.8% of all compounds tested hit in one or more screens of this group.

SMILES | Tcruzi prolif | Pf Dd2 growth | GASC1 inh | IDH1 R132H inh
CC(C)NC(=O)NCC[C@@H]1CC[C@H](NC(=O)c2ccc(F)cc2)[C@@H](CO)O1 | . | . | . | .
CCN1[C@@H]2c3ccc(-c4ccccc4F)c(=O)n3C[C@H]1[C@H](CO)[C@H]2C(=O)NCc1ccccc1 | . | . | . | /
COc1ccc2c3c(n(C)c2c1)[C@@H](CO)N(CC1CCOCC1)CC31CCN(C(=O)Nc2ccccc2)CC1 | / | -83 | . | /
Cc1ccccc1-c1ccc([C@@H]2[C@H](CO)N3CCCCN(S(=O)(=O)c4cn(C)cn4)C[C@@H]23)cc1 | . | . | . | /
OC[C@@H]1Nc2ccc(-c3cccc(F)c3)cc2[C@@H]2[C@H]1CCN2Cc1ccc(F)cc1 | . | -80.9 | . | /
COc1cccc(C#Cc2ccc([C@H]3[C@@H](CO)N(C(=O)C4CCCC4)[C@H]3C#N)cc2)c1 | / | -93.5 | . | /
C[C@@H]1CCCCO[C@H](CN(C)Cc2ccc3c(c2)OCO3)[C@H](C)CN([C@@H](C)CO)C(=O)c2cc(N(C)C)ccc2O1 | . | . | / | .
C[C@@H]1CCCCO[C@@H](CN(C)C(=O)Nc2ccc(C(F)(F)F)cc2)[C@@H](C)CN([C@H](C)CO)C(=O)c2cc(NC(=O)Nc3ccc(F)cc3)ccc2O1 | / | . | . | .
O=C(c1ccc(F)cc1)N1CC(=O)N2[C@H](C1)[C@@H](c1ccc(-c3cccnc3)cc1)[C@@H]2CO | / | -89.2 | . | /
CCC(=O)N1CC2(C1)CN(S(=O)(=O)c1ccccc1)[C@@H](CO)c1[nH]c3cc(OC)ccc3c12 | / | -92.9 | . | /
CCn1c(SCC(=O)c2ccccc2)nnc1-c1cccnc1 | / | / | / | .
O=C(Cc1ccncc1)NCC[C@H]1CC[C@H](NC(=O)C2CCCC2)[C@H](CO)O1 | / | . | 58 | 71
Cc1noc(C)c1S(=O)(=O)Nc1ccc2c(c1)C(=O)N([C@H](C)CO)C[C@@H](C)[C@@H](CN(C)S(=O)(=O)c1ccc(Cl)cc1)OCCCC[C@H](C)O2 | . | -88.4 | . | .
CS(=O)(=O)N(CC(=O)Nc1cc(C(F)(F)F)ccc1Cl)c1cccc([N+](=O)[O-])c1 | / | / | / | .
COc1ccc(S(=O)(=O)N2CC3(CN(C(=O)CN(C)C)[C@H](CO)c4c3c3ccc(OC)cc3n4C)C2)cc1 | / | -84 | . | /
COc1ccc2c3c([nH]c2c1)[C@@H](CO)N(Cc1cccc(F)c1)CC31CCN(Cc2ccccn2)CC1 | / | -92 | . | /
C[C@H]1CN([C@@H](C)CO)C(=O)CCCn2cc(nn2)CO[C@H]1CN(C)C | . | . | . | .
CCCC#Cc1ccc2c(c1)O[C@@H](CN(C)S(C)(=O)=O)[C@@H](C)CN([C@H](C)CO)S2(=O)=O | . | . | 41 | .
C[C@H]1CN([C@@H](C)CO)S(=O)(=O)c2ccc(-c3ccc(F)cc3)cc2O[C@@H]1CN(C)Cc1ccccc1C(=O)O | / | . | . | .
C[C@@H]1CN([C@H](C)CO)C(=O)c2cc(NC(=O)Nc3ccc4c(c3)OCO4)ccc2O[C@@H](C)CCCCO[C@@H]1CN(C)C(=O)C1CCCCC1 | . | . | . | .
C[C@@H]1CN([C@@H](C)CO)C(=O)c2cc(NS(=O)(=O)c3ccc(F)cc3)ccc2O[C@@H]1CN(C)CC1CC1 | / | . | . | .
O=C(c1cccc(F)c1)N1CC(=O)N2[C@H](C1)[C@@H](c1ccc(-c3cccnc3)cc1)[C@@H]2CO | / | -87.6 | . | /
COc1cccc(C#Cc2ccc3c(c2)O[C@@H](CN(C)C(=O)c2ccccn2)[C@H](C)CN([C@@H](C)CO)S3(=O)=O)c1 | ? | -84 | . | .
COc1ccccc1C#Cc1ccc([C@H]2[C@@H](C#N)N(C(=O)C3CCCCC3)[C@H]2CO)cc1 | . | -91.6 | / | /
C[C@H]1CN([C@@H](C)CO)S(=O)(=O)c2ccc(C#CCN(C)C)cc2O[C@H]1CN(C)C(=O)C1CC1 | . | . | . | /
SMILES | Tcruzi prolif | Pf Dd2 growth | GASC1 inh | IDH1 R132H inh
O=C(CC1CC1)Nc1ccc2c(c1)[C@H]1C[C@@H](CC(=O)N3CCCCC3)O[C@@H](CO)[C@H]1O2 | . | . | . | .
CC(C)NC(=O)Nc1cccc2c1O[C@H](CN(C)C(=O)Nc1ccc3c(c1)OCO3)[C@H](C)CN([C@@H](C)CO)C2=O | . | -82.8 | . | .
CN(C)CCCNC(=O)C[C@@H]1CC[C@H]2[C@H](COc3ccc(NC(=O)c4cccc(F)c4)cc3C(=O)N2C)O1 | . | . | . | /
C[C@@H]1CCCCO[C@H](CN(C)C(=O)CCCN(C)C)[C@H](C)CN([C@H](C)CO)C(=O)c2cc(NC(=O)Nc3cccc4ccccc34)ccc2O1 | . | -85.7 | . | /
O=C(Nc1cccc(F)c1)N[C@H]1CC[C@@H](CCNS(=O)(=O)c2cccc(Cl)c2)O[C@H]1CO | . | . | . | .
O=C(c1cccnc1)N1CC(=O)N2[C@@H](CO)[C@@H](c3ccc(-c4cccnc4)cc3)[C@@H]2C1 | / | . | . | /
C[C@@H]1CCCCO[C@@H](CN(C)C(=O)Nc2cccc3ccccc23)[C@H](C)CN([C@H](C)CO)C(=O)c2cc(NC(=O)Nc3ccc(C(F)(F)F)cc3)ccc2O1 | 109 | . | . | /
C[C@@H]1CCCCO[C@H](CN(C)Cc2ccc3c(c2)OCO3)[C@@H](C)CN([C@@H](C)CO)C(=O)c2cc(NC(=O)NC3CCCCC3)ccc2O1 | . | / | . | .
Cc1ccc(-c2ccc3c(c2)O[C@@H](CN(C)C(=O)Nc2ccccc2)[C@H](C)CN([C@H](C)CO)S3(=O)=O)cc1 | / | . | . | .
COc1ccc2c3c(n(C)c2c1)[C@@H](CO)N(C(=O)Nc1ccc(F)cc1)CC31CN(S(=O)(=O)c2cccc(C)c2)C1 | / | . | . | /
COc1ccc(-c2ccc([C@@H]3[C@H]4CN(C(=O)NC(C)C)CC(=O)N4[C@H]3CO)cc2)cc1 | / | -87 | . | /
C[C@H]1CN([C@@H](C)CO)S(=O)(=O)c2ccc(C#Cc3cccnc3)cc2O[C@@H]1CN(C)C(=O)CN(C)C | . | . | . | .
COc1ccc2c3c(n(C)c2c1)[C@@H](CO)N(C(C)=O)CC31CCN(C(=O)Nc2ccc(F)cc2)CC1 | / | -83 | . | /
COc1ccc2c3c(n(C)c2c1)[C@H](CO)N(C(=O)Nc1ccc(F)cc1)CC31CN(C(=O)c2ccc3c(c2)OCO3)C1 | / | -89.2 | . | /
C[C@@H]1CN([C@H](C)CO)C(=O)c2cc(NS(=O)(=O)c3cccs3)ccc2O[C@@H]1CN(C)Cc1ccc(C(=O)Nc2ccccc2N)cc1 | / | -87 | . | /
C[C@@H]1CN([C@@H](C)CO)C(=O)c2cccc(NC(=O)Nc3ccc(F)cc3)c2O[C@@H]1CN(C)Cc1ccc(C(=O)Nc2ccccc2N)cc1 | / | -92 | . | .
COc1cccc(C(=O)Nc2ccc3c(c2)C(=O)N(C)C[C@H](OC)[C@@H](C)CN(CCc2ccccc2)[C@H](C)CO3)c1 | . | . | . | .
COc1cccc(-c2ccc3c(c2)[C@@H]2[C@@H](CCN2C(=O)C2CCC2)[C@H](CO)N3)c1 | . | . | . | /
COc1ccc2c3c([nH]c2c1)[C@@H](CO)N(C(=O)CN(C)C)CC31CN(CC2CCCC2)C1 | / | -86 | . | /
